{"source": "paper PMC4548982", "about": "(Chembiochem : a European journal of chemical biology, 2015)", "key": {"[1]": {"tested_on": "control (WT) E. coli ribosomes", "experiment": "EF-G-dependent translocation inhibition", "type": "biochemical", "conditions": "in vitro, WT (and A1408G) ribosomes"}, "[2]": {"tested_on": "mutant A1408G E. coli ribosomes", "experiment": "EF-G-dependent translocation inhibition", "type": "biochemical", "conditions": "read-out: Translocation inhibition IC50, A1408G", "procedure,_shortened": "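Ribosomes purified from the corresponding Δ7 prrn E. coli strain carrying A1408G. The extent of EF-G-dependent translocation was measured by toeprinting across various concentrations of the test aminoglycoside. IC50 was obtained by fitting the data to the Hill equation.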"}, "E. coli Δ7 prrn WT": {"tested_on": "E. coli Δ7 prrn WT", "experiment": "Growth inhibition of E. coli Δ7 prrn WT", "type": "cell-based", "conditions": "for antibacterial activity in words: E. coli Δ7 prrn WT compared with A1408G and G1491U strains"}, "E. coli Δ7 prrn A1408G": {"tested_on": "E. coli Δ7 prrn A1408G", "experiment": "Growth inhibition of E. coli Δ7 prrn A1408G", "type": "cell-based", "conditions": "Escherichia coli"}, "E. coli TolC (O)": {"tested_on": "E. coli TolC (O)", "experiment": "Antibacterial MIC, E. coli TolC", "type": "cell-based", "conditions": "Escherichia coli"}, "E. coli Δ7 prrn G1491U": {"tested_on": "E. coli Δ7 prrn G1491U", "experiment": "Growth inhibition of E. coli Δ7 prrn G1491U", "type": "cell-based", "conditions": "Escherichia coli"}, "AAC(6′)-Ib′": {"tested_on": "AAC(6′)-Ib′", "experiment": "Relative initial rate of AME reaction, AAC", "type": "biochemical"}, "ribosome": {"tested_on": "ribosome", "conditions": "cited from earlier work"}}, "note": "Entries after “also recorded” stand apart in the source; their conditions may differ."}
{"smiles": "COc1ccccc1SC[C@H]1O[C@H](O[C@@H]2[C@@H](O)[C@H](O[C@H]3O[C@H](CN)[C@@H](O)C[C@H]3N)[C@@H](N)C[C@H]2N)[C@H](O)[C@@H](N)[C@@H]1O", "note": "[3u]", "values": [{"measurement": "inhibition of translocation in words", "setting": "[1]", "value": "notably poorer inhibitors of translocation"}, {"measurement": "IC50", "setting": "[2]", "value": 620, "unit": "µM"}]}
{"smiles": "CCCCSCC1OC(OC2C(N)CC(N)C(OC3OC(CN)C(O)CC3N)C2O)C(O)C(N)C1O", "note": "(stereo not shown) [3a]", "values": [{"measurement": "antibacterial activity in words", "setting": "E. coli Δ7 prrn WT", "value": "biological activity indistinguishable from TOB"}]}
{"smiles": "CC(C)(C)c1ccc(SCC2OC(OC3C(N)CC(N)C(OC4OC(CN)C(O)CC4N)C3O)C(O)C(N)C2O)cc1", "note": "(stereo not shown) [3s]", "values": [{"measurement": "antibacterial activity in words", "setting": "E. coli Δ7 prrn WT", "value": "virtually inactive"}]}
{"smiles": "CCCCCCSCC1OC(OC2C(N)CC(N)C(OC3OC(CN)C(O)CC3N)C2O)C(O)C(N)C1O", "note": "(stereo not shown) [3b]", "values": [{"measurement": "antibacterial activity in words", "setting": "E. coli Δ7 prrn WT", "value": "virtually inactive; also recorded: antibacterial activity is completely lost"}]}
{"smiles": "NCC1OC(OC2C(N)CC(N)C(OC3OC(CSc4cccc(F)c4)C(O)C(N)C3O)C2O)C(N)CC1O", "note": "(stereo not shown) [3y]", "values": [{"measurement": "IC50", "setting": "[2]", "value": 210, "unit": "µM"}]}
{"smiles": "CCCCCCCCCCCCSC[C@H]1O[C@H](O[C@@H]2[C@@H](O)[C@H](O[C@H]3O[C@H](CN)[C@@H](O)C[C@H]3N)[C@@H](N)C[C@H]2N)[C@H](O)[C@@H](N)[C@@H]1O", "note": "[3e]", "values": [{"measurement": "antibacterial activity in words", "setting": "E. coli Δ7 prrn WT", "value": "lower activity with little-to-no h44-dependence"}, {"measurement": "inhibition of translocation in words", "setting": "[1]", "value": "fails to inhibit translocation"}]}
{"smiles": "NC[C@H]1O[C@H](O[C@H]2[C@H](O)[C@@H](O[C@H]3O[C@H](CO)[C@@H](O)[C@H](N)[C@H]3O)[C@H](N)C[C@@H]2N)[C@H](N)C[C@@H]1O", "note": "[TOB, tobramycin]", "values": [{"measurement": "MIC", "setting": "E. coli Δ7 prrn A1408G", "value": "> 150", "unit": "µg/mL"}, {"measurement": "MIC", "setting": "E. coli Δ7 prrn WT; Escherichia coli", "value": 18.8, "unit": "µg/mL"}, {"measurement": "IC50", "setting": "[2]", "value": 700, "unit": "µM"}, {"measurement": "MIC", "setting": "E. coli TolC (O)", "value": "> 150", "unit": "µg/mL"}, {"measurement": "MIC", "setting": "E. coli Δ7 prrn G1491U", "value": "> 150", "unit": "µg/mL"}]}
{"smiles": "CCCCCCCCCCCCCCCCCCSC[C@H]1O[C@H](O[C@@H]2[C@@H](O)[C@H](O[C@H]3O[C@H](CN)[C@@H](O)C[C@H]3N)[C@@H](N)C[C@H]2N)[C@H](O)[C@@H](N)[C@@H]1O", "note": "[3h]", "values": [{"measurement": "inhibition of translocation in words", "setting": "[1]", "value": "failed to inhibit translocation"}]}
{"smiles": "CCCCCCCCCCCCCCSC[C@H]1O[C@H](O[C@@H]2[C@@H](O)[C@H](O[C@H]3O[C@H](CN)[C@@H](O)C[C@H]3N)[C@@H](N)C[C@H]2N)[C@H](O)[C@@H](N)[C@@H]1O", "note": "[3f]", "values": [{"measurement": "relative initial rate, normalized to TOB", "setting": "AAC(6′)-Ib′", "value": "> 200", "unit": "%"}, {"measurement": "antibacterial activity in words", "setting": "E. coli Δ7 prrn WT", "value": "indistinguishably strong antibacterial activity"}, {"measurement": "inhibition of in vitro translation in words", "setting": "ribosome", "value": "fails to inhibit in vitro translation"}]}
{"smiles": "CCCCCCCCCCCCCCCCSCC1OC(OC2C(N)CC(N)C(OC3OC(CN)C(O)CC3N)C2O)C(O)C(N)C1O", "note": "(stereo not shown) [3g]", "values": [{"measurement": "antibacterial activity in words", "setting": "E. coli Δ7 prrn WT", "value": "indistinguishably strong antibacterial activity"}]}
{"smiles": "NC[C@H]1O[C@H](O[C@H]2[C@H](O)[C@@H](O[C@H]3O[C@H](CSc4ccccc4F)[C@@H](O)[C@H](N)[C@H]3O)[C@H](N)C[C@@H]2N)[C@H](N)C[C@@H]1O", "note": "[3x]", "values": [{"measurement": "inhibition of translocation in words", "setting": "[1]", "value": "notably poorer inhibitors of translocation"}, {"measurement": "IC50", "setting": "[2]", "value": 310, "unit": "µM"}]}
{"smiles": "CCCCCCCCCCSC[C@H]1O[C@H](O[C@@H]2[C@@H](O)[C@H](O[C@H]3O[C@H](CN)[C@@H](O)C[C@H]3N)[C@@H](N)C[C@H]2N)[C@H](O)[C@@H](N)[C@@H]1O", "note": "[3d]", "values": [{"measurement": "antibacterial activity in words", "setting": "E. coli Δ7 prrn WT", "value": "lower activity with little-to-no h44-dependence"}, {"measurement": "inhibition of translocation in words", "setting": "[1]", "value": "failed to inhibit translocation"}]}
